Legend:
[1] = molecular target: T1, Acb2 (Pseudomonas phage PaMx33, UniProt A0A1C8HPQ3); assay: Isothermal titration calorimetry; assay type: binding
[2] = molecular target: T1, Acb2; assay: Native-PAGE assay of Acb2 with cyclic dinucleotides; assay type: binding; conditions: Acb2 14.3 μM, cyclic dinucleotide 1.8-7.2 μM
Summary of the method: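 Purified Acb2 (14.3 μM) preincubated 10 min at 18°C with cyclic dinucleotide at 1.8, 3.6 or 7.2 μM. Mixtures resolved on 5% native polyacrylamide gels and stained with Coomassie blue.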

[3] = molecular target: T1, Acb2; assay: HPLC assay of cyclic dinucleotide sequestering by Acb2; assay type: binding; conditions: 40 μM Acb2 pre-incubated with 4 μM cyclic dinucleotide
[4] = test system: Acb2 homolog from E. coli phage T4 (gene vs.4); conditions: cited from earlier work
[5] = molecular target: Acb2 K26A (Pseudomonas phage PaMx33, UniProt A0A1C8HPQ3, K26A); assay: ITC / native PAGE binding of 3’,3’-cGAMP to Acb2 K26A mutant; conditions: ITC and native PAGE
Chain of Acb2 K26A (A0A1C8HPQ3 whole entry K26A): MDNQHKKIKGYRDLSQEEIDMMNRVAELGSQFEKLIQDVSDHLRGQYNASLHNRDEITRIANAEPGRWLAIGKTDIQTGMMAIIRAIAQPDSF

[6] = molecular target: Acb2 Y11A (Pseudomonas phage PaMx33, UniProt A0A1C8HPQ3, Y11A); assay: ITC / native PAGE binding of 3’,3’-cGAMP to Acb2 Y11A mutant; conditions: ITC and native PAGE
Chain of Acb2 Y11A (A0A1C8HPQ3 whole entry Y11A): as the sequence (A0A1C8HPQ3 whole entry K26A) above, with Y11A, A26K counted along it

[7] = molecular target: CapV (Pseudomonas aeruginosa, UniProt P0DX85); assay: Fluorogenic biochemical assay for CapV phospholipase activity; set-up: species or system P. aeruginosa BWHPSA011 (Pa011); conditions: 3’,3’-cGAMP 0.025-0.8 μM, other cyclic dinucleotides 0.8 μM
[8] = molecular target: the molecule itself; assay: crystal structure
[9] = test system: Pa011 CBASS immunity; assay: Plaque assays with PaMx41 phage on Pa011 WT; assay type: cell-based, Pseudomonas aeruginosa; conditions: variant overexpressed in Pa011 WT, in the presence of CBASS
Summary of the method: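 gp24 variants expressed episomally from arabinose-inducible, gentamicin-selected pHERD30T in Pa011 WT and ΔCBASS. Overnight culture (150 μl) mixed with top agar on LB agar. Phage lysate 10-fold serially diluted and spotted (2 μl) onto the solidified top agar; plates incubated at 37°C and titre read from plaques.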

[10] = molecular target: T2, CdnA (Pseudomonas aeruginosa, UniProt P0DX86); assay: Gel filtration assay of Acb2 with CdnA; assay type: binding, P. aeruginosa BWHPSA011 (Pa011); conditions: molar ratio 5:1
T2 sequence (P0DX86 1-380): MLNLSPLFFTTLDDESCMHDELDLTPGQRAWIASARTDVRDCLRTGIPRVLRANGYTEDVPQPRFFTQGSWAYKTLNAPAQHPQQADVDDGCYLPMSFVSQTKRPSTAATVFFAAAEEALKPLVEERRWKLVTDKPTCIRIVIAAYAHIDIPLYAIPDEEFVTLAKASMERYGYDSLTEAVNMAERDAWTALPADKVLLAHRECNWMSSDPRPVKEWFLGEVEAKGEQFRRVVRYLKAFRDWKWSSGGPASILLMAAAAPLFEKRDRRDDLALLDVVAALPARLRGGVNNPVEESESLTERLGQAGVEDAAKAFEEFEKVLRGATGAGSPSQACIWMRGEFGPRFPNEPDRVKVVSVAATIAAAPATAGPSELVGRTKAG
Summary of the method: (§1)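 Acb2 (E. coli BL21(DE3), 0.2 mM IPTG at OD600 0.8, 18°C 12 h; Ni-NTA, tag removed with Ulp1, Superdex-200) incubated with His-tagged partner protein at 5:1 molar ratio overnight on ice. Gel filtration was on Superdex-200 increase 10/300 GL in 10 mM Tris–HCl pH 8.0, 200 mM NaCl, 5 mM DTT at 0.5 mL/min. Fractions were analysed by SDS-PAGE with Coomassie staining.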

[11] = molecular target: T3, Cap2 (Pseudomonas aeruginosa, UniProt P0DX87); assay: Gel filtration assay of Acb2 with Cap2; assay type: binding, P. aeruginosa BWHPSA011 (Pa011); conditions: molar ratio 5:1
T3 sequence (P0DX87 1-543): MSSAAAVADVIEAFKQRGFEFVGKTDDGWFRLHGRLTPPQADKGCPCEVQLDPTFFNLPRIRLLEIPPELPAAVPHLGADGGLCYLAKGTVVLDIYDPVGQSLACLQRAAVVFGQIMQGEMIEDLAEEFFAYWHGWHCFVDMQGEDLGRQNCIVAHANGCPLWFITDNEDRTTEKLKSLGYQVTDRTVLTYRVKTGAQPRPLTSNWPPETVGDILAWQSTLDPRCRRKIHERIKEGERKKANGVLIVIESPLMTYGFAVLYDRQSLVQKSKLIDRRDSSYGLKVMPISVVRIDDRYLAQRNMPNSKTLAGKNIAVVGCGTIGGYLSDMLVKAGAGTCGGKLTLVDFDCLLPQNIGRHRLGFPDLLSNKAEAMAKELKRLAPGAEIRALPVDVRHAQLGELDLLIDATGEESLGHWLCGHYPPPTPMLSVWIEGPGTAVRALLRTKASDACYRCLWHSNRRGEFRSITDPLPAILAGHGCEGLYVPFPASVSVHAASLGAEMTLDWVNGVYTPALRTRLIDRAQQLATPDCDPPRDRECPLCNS
Summary of the method: as §1

[12] = molecular target: T4, CdnA-Cap2 complex (Pseudomonas aeruginosa, UniProt P0DX86+P0DX87, C105A/C479A); assay: Gel filtration assay of Acb2 with CdnA-Cap2 complex; assay type: binding, P. aeruginosa BWHPSA011 (Pa011); conditions: molar ratio 5:1
T4 sequence (P0DX86 1-380): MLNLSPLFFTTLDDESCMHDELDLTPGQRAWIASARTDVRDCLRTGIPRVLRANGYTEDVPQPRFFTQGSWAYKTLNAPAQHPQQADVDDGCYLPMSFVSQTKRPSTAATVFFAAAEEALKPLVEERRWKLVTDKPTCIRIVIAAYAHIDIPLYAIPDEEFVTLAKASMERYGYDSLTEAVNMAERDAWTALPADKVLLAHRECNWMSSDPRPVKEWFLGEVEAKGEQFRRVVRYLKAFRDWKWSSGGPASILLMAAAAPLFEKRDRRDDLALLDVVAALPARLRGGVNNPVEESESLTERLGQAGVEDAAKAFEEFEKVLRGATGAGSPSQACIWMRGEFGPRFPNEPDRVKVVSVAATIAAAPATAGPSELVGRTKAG
T4 sequence (P0DX87 1-543 C105A/C479A): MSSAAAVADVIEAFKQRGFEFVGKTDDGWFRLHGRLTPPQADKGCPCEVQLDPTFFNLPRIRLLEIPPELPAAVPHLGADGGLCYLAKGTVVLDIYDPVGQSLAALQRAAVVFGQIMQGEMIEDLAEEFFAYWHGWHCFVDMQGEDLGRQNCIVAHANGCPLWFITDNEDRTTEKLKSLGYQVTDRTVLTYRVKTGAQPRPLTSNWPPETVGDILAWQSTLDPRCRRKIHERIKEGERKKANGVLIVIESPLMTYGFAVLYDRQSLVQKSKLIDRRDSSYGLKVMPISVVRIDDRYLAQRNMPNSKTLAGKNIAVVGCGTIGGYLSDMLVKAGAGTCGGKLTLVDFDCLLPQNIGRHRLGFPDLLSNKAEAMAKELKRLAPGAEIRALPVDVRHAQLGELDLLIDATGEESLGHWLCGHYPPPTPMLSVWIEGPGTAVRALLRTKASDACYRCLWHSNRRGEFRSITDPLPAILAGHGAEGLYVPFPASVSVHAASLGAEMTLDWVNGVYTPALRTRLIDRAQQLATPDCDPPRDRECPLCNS
Summary of the method: as §1

[13] = test system: 3’,3’-cGAMP levels in phage-infected Pa011 cells; assay: Intracellular 3’,3’-cGAMP measurements by ELISA in phage-infected Pa011 cells; assay type: cell-based, Pseudomonas aeruginosa; conditions: overexpression in phage-infected Pa011 WT cells
[14] = molecular target: T5, CapV (Pseudomonas aeruginosa, UniProt P0DX85); assay: Fluorogenic biochemical assay for CapV phospholipase activity; set-up: species or system P. aeruginosa BWHPSA011 (Pa011); conditions: Acb2 or mutant 32 μM preincubated with 0.8 μM 3’,3’-cGAMP for 10 minutes
T5 sequence (P0DX85 whole entry, looked up): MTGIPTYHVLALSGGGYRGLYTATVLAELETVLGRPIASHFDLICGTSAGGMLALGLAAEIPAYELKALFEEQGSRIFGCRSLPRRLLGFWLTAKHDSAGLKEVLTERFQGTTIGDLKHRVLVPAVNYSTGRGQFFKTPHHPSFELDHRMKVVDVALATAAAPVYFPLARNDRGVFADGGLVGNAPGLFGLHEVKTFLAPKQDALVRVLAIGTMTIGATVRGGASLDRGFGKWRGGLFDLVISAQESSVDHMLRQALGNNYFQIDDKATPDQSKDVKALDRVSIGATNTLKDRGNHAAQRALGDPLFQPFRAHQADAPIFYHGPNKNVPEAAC

[15] = molecular target: T5, CapV; assay: Gel filtration assay of Acb2 with CapV; assay type: binding, P. aeruginosa BWHPSA011 (Pa011); conditions: molar ratio 5:1
Summary of the method: as §1

Q: With `Nc1ncnc2c1ncn2[C@@H]1O[C@@H]2COP(=O)(O)O[C@H]3[C@@H](O)[C@H](n4ccc(=O)[nH]c4=O)O[C@@H]3COP(=O)(O)O[C@H]2[C@H]1O` [3’,3’-c-UMP-AMP] as the molecule, how does the Kd [1] read?
A: The Kd was about 97 nM.

Q: For `Nc1nc2c(ncn2[C@@H]2O[C@@H]3COP(=O)(O)O[C@H]4[C@@H](O)[C@H](n5ccc(=O)[nH]c5=O)O[C@@H]4COP(=O)(O)O[C@H]3[C@H]2O)c(=O)[nH]1` [3’,3’-c-UMP-GMP], which Kd [1] is on record?
A: Its Kd is about 524 nM.

Q: Which Kd [1] does the source give for `O=c1ccn([C@@H]2O[C@@H]3COP(=O)(O)O[C@H]4[C@@H](O)[C@H](n5ccc(=O)[nH]c5=O)O[C@@H]4COP(=O)(O)O[C@H]3[C@H]2O)c(=O)[nH]1` [3’,3’-c-di-UMP] here?
A: The Kd was about 99 nM.

Q: For `Nc1nc2c(ncn2[C@@H]2O[C@@H]3COP(=O)(O)O[C@H]4[C@@H](O)[C@H](n5cnc6c(N)ncnc65)O[C@@H]4COP(=O)(O)O[C@H]3[C@H]2O)c(=O)[nH]1` [3’,3’-cGAMP], which “shift of purified Acb2 protein in native gel” value [2] is on record?
A: The value was “significant shift”.

Q: What about the “sequestering of cyclic dinucleotide by Acb2 (HPLC)” value (“sequestering of cyclic dinucleotide” for short) [3] of the same molecule?
A: Its value is “depletes detectable”.

Q: What about the Kd [4] of the same molecule?
A: Its Kd is about 30 nM.

Q: And the Kd [1]?
A: Its Kd is about 87 nM.

Q: What about the “binding of 3’,3’-cGAMP to Acb2 K26A in vitro” value [5] of the same molecule?
A: Its value is “abolished”.

Q: What about the “binding of 3’,3’-cGAMP to Acb2 Y11A in vitro” value [6] of the same molecule?
A: The value was “abolished”.

Q: And the “activation of CapV phospholipase activity” value [7]?
A: Its value is “activated”.

Q: For `Nc1ncnc2c1ncn2[C@@H]1O[C@@H]2COP(=O)(O)O[C@H]3[C@@H](O)[C@H](n4cnc5c(N)ncnc54)O[C@@H]3COP(=O)(O)O[C@H]2[C@H]1O` [c-di-AMP], which “sequestering of cyclic dinucleotide” value [3] is on record?
A: The value was “sequester”.

Q: And the Kd [1]?
A: Its Kd is about 66 nM.

Q: Which “sequestering of cyclic dinucleotide” value [3] does the source give for `Nc1nc2c(ncn2[C@@H]2O[C@@H]3COP(=O)(O)O[C@H]4[C@@H](O)[C@H](n5cnc6c(=O)[nH]c(N)nc65)O[C@@H]4COP(=O)(O)O[C@H]3[C@H]2O)c(=O)[nH]1` [c-di-GMP] here?
A: The value was “very weak sequestering effect”.

B1: Acb2 (anti-CBASS 2) from phage PaMx33 (natural protein, Pseudomonas aeruginosa phage PaMx33, UniProt A0A1C8HPQ3 1-93, looked up)
chain: MDNQHKKIKGYRDLSQEEIDMMNRVKELGSQFEKLIQDVSDHLRGQYNASLHNRDEITRIANAEPGRWLAIGKTDIQTGMMAIIRAIAQPDSF
Q: With B1 as the molecule, how does the “stoichiometry N” value [8] read?
A: The value was 6.

B2: long gp24: 94 a.a. version of PaMx41 gp24 (orf24 X37Q), named Acb2 hereafter (protein)
chain: MDNQHKKIKGYRDLSQEEIDMMNRVKELGSQFEKLIQDVSDHLRGQYNASLHNRDEITRIANAEPGRWLAIGKTDIQTGMMAIIRAIAQPDSF
modifications: left off: His6-SUMO, end not stated, cleaved
Q: Which “increase of PaMx41 WT phage titer” value [9] does the source give for B2 here?
A: Its value is ≥ 4 orders of magnitude.

B3: Acb2: phage anti-CBASS protein 2, purified from the naturally CBASS-resistant PaMx33 phage; hexameric cyclic dinucleotide sponge (protein)
chain: MDNQHKKIKGYRDLSQEEIDMMNRVKELGSQFEKLIQDVSDHLRGQYNASLHNRDEITRIANAEPGRWLAIGKTDIQTGMMAIIRAIAQPDSF
modifications: left off: His6-SUMO, end not stated, cleaved
Q: For B3, which “binding of Acb2 to purified CdnA” value [10] is on record?
A: Its value is “did not bind”.

Q: What about the “binding of Acb2 to purified Cap2” value [11] of the same molecule?
A: The value was “did not bind”.

Q: What about the “binding of Acb2 to the CdnA-Cap2 complex” value [12] of the same molecule?
A: The value was “did not bind”.

Q: And the “effect on detectable 3’,3’-cGAMP levels” value [13]?
A: The value was “reduced”.

Q: What about the “effect on 3’,3’-cGAMP-activated CapV activity” value [14] of the same molecule?
A: Its value is “abrogated”.

Q: What about the “binding of Acb2 to purified CapV” value [15] of the same molecule?
A: Its value is “did not bind”.

— PMC9975087 (Cell, 2023)
